Reference: ChEMBL document CHEMBL4382192, “Discovery of a potent dual ALK and EGFR T790M inhibitor” (Eur J Med Chem, 2017)

What was measured:
[1] = test system: Tyrosine-protein kinase ABL1 (Homo sapiens), P00519 [T315I]; experiment: Binding affinity to human non-phosphorylated ABL1 T315I mutant (S229 to K512 residues) expressed in mammalian expression system assessed as residual binding level at 1 uM by Kinomescan method relative to control
Summary of the method: (§1)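 Kinome-wide selectivity panel run by the KINOMEscan method, with the test compound at a single concentration of 1 μM. Wild-type and mutant kinases were profiled in the same screen.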

[2] = target: 5'-AMP-activated protein kinase catalytic subunit alpha-1 (Homo sapiens) (UniProt Q13131); experiment: Binding affinity to wild-type human partial length AMPK alpha1 (M1 to E306 residues) expressed in bacterial expression system assessed as residual binding level at 1 uM by Kinomescan method relative to control
5'-AMP-activated protein kinase catalytic subunit alpha-1 (Homo sapiens), sequence (Q13131 whole entry, looked up, the tested form may be a part): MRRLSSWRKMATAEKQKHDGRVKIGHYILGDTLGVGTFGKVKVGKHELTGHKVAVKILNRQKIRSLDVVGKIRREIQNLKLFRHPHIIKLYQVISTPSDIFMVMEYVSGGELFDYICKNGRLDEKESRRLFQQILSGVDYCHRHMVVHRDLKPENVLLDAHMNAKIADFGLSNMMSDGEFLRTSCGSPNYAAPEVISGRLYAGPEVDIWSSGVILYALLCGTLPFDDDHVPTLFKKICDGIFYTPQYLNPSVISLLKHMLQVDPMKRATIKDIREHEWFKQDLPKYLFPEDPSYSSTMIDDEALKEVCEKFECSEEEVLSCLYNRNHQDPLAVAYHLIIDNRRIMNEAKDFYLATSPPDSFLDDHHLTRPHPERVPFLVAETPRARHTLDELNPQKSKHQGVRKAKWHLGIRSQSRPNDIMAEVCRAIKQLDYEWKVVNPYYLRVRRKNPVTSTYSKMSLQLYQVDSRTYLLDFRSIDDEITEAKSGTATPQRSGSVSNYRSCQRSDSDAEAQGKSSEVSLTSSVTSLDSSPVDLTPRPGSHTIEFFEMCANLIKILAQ

[3] = target: Dual specificity mitogen-activated protein kinase kinase 1 (Homo sapiens) (UniProt Q02750); experiment: Binding affinity to wild-type human full length MEK1 (M1 to V393 residues) expressed in mammalian expression system assessed as residual binding level at 1 uM by Kinomescan method relative to control
Summary of the method: (§2)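 Single-point kinome-wide KINOMEscan binding panel, test compound at 1 μM, run by the provider's standard protocol.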

[4] = target: Ribosomal protein S6 kinase alpha-3 (Homo sapiens) (UniProt P51812); experiment: Binding affinity to wild-type human partial length C-terminal RSK2 kinase domain 2 (V402 to S715 residues) expressed in mammalian expression system assessed as residual binding level at 1 uM by Kinomescan method relative to control
[5] = target: Dual specificity protein kinase CLK1 (Homo sapiens) (UniProt P49759); experiment: Binding affinity to wild-type human full length CLK1 (M1 to I484 residues) expressed in bacterial expression system assessed as residual binding level at 1 uM by Kinomescan method relative to control
[6] = target: Dual specificity tyrosine-phosphorylation-regulated kinase 1A (Homo sapiens) (UniProt Q13627); experiment: Binding affinity to wild-type human partial length DYRK1A (H129 to S509 residues) expressed in mammalian expression system assessed as residual binding level at 1 uM by Kinomescan method relative to control
[7] = target: Dual specificity protein kinase CLK4 (Homo sapiens) (UniProt Q9HAZ1); experiment: Binding affinity to wild-type human partial length CLK4 (R135 to K481 residues) expressed in bacterial expression system assessed as residual binding level at 1 uM by Kinomescan method relative to control
[8] = target: Cyclin-dependent kinase 8 (Homo sapiens) (UniProt P49336); experiment: Binding affinity to wild-type human partial length CDK8 (M1 to T360 residues) expressed in bacterial expression system assessed as residual binding level at 1 uM by Kinomescan method relative to control
[9] = target: Tyrosine-protein kinase Lck (Homo sapiens) (UniProt P06239); experiment: Binding affinity to wild-type human partial length LCK (R207 to P509 residues) expressed in bacterial expression system assessed as residual binding level at 1 uM by Kinomescan method relative to control
Tyrosine-protein kinase Lck (Homo sapiens), sequence (P06239 2-509 limits assumed): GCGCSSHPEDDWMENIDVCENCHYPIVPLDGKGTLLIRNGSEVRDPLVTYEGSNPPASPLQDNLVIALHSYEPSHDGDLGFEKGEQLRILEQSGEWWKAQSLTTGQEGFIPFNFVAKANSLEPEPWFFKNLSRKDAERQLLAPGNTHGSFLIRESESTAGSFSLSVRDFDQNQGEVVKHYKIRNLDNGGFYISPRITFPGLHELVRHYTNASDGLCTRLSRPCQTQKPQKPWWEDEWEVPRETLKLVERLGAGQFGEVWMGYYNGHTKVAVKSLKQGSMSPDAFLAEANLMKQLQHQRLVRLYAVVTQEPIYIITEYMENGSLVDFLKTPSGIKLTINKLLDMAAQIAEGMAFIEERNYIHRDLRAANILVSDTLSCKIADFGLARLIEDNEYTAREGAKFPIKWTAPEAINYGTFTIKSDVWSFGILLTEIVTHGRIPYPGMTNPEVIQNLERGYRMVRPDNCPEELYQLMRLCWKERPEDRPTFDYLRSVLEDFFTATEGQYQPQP

[10] = test system: Tyrosine-protein kinase ABL1 (Homo sapiens), P00519 [Y253F]; experiment: Binding affinity to human phosphorylated ABL1 Y253F mutant (S229 to K512 residues) expressed in mammalian expression system assessed as residual binding level at 1 uM by Kinomescan method relative to control; summary of the method: as §1
[11] = test system: Receptor-type tyrosine-protein kinase FLT3 (Homo sapiens), P36888 [N841I]; experiment: Binding affinity to human partial length FLT3 N841I mutant (V592 to Y969 residues) expressed in bacterial expression system assessed as residual binding level at 1 uM by Kinomescan method relative to control; summary of the method: as §1
[12] = test system: Epidermal growth factor receptor (Homo sapiens), P00533 [T790M]; experiment: Binding affinity to human partial length EGFR T790M mutant (R669 to G1022 residues) expressed in mammalian expression system assessed as residual binding level at 1 uM by Kinomescan method relative to control; summary of the method: as §1
[13] = target: Myosin light chain kinase 2, skeletal/cardiac muscle (Homo sapiens) (UniProt Q9H1R3); experiment: Binding affinity to wild-type human partial length MYLK2 (D258 to K570 residues) expressed in bacterial expression system assessed as residual binding level at 1 uM by Kinomescan method relative to control
Myosin light chain kinase 2, skeletal/cardiac muscle (Homo sapiens), sequence (Q9H1R3 whole entry, the tested form may be a part): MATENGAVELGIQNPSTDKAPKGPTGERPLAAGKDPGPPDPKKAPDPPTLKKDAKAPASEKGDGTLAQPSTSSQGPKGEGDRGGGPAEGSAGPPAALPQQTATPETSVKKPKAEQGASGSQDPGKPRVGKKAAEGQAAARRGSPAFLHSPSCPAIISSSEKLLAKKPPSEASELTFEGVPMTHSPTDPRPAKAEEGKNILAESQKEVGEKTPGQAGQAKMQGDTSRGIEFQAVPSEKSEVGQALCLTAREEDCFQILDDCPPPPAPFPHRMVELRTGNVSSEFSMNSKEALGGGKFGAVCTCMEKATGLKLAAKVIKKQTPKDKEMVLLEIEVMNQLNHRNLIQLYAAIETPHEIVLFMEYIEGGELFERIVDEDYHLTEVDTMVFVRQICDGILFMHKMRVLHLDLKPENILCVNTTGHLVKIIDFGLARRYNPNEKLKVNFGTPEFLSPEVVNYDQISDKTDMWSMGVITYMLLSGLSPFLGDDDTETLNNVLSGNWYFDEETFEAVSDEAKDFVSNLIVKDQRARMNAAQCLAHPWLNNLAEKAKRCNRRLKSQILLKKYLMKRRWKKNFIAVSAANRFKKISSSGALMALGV

[14] = target: Serine/threonine-protein kinase TBK1 (Homo sapiens) (UniProt Q9UHD2); experiment: Binding affinity to wild-type human full length TBK1 (M1 to L729 residues) expressed in mammalian expression system assessed as residual binding level at 1 uM by Kinomescan method relative to control
Serine/threonine-protein kinase TBK1 (Homo sapiens), sequence (Q9UHD2 whole entry, the tested form may be a part): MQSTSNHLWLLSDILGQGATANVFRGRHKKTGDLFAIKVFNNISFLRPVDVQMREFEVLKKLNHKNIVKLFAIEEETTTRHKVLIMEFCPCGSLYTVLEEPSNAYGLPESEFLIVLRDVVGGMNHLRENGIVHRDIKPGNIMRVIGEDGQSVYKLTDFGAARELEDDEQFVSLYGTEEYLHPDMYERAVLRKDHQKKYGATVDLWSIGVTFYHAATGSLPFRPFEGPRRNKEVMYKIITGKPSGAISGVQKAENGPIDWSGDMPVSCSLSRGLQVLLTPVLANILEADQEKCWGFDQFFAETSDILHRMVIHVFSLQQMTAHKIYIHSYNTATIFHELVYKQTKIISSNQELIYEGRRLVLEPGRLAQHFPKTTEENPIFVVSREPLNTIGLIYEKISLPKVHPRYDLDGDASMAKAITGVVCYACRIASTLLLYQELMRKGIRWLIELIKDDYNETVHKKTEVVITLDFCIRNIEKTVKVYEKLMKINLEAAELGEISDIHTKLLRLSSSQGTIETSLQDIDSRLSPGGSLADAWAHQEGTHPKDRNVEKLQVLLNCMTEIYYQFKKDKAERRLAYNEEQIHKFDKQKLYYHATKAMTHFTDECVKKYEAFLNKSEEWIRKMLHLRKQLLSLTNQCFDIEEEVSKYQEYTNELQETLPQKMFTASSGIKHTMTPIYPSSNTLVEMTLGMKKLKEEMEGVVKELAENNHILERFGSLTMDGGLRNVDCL

[15] = test system: Mycobacterium tuberculosis; experiment: Binding affinity to wild-type Mycobacterium tuberculosis partial length PKNB (M1 to G279 residues) expressed in mammalian expression system assessed as residual binding level at 1 uM by Kinomescan method relative to control; summary of the method: as §1
[16] = target: Mitogen-activated protein kinase kinase kinase 5 (Homo sapiens) (UniProt Q99683); experiment: Binding affinity to wild-type human partial length ASK1 (E648 to S964 residues) expressed in bacterial expression system assessed as residual binding level at 1 uM by Kinomescan method relative to control
[17] = target: Serine/threonine-protein kinase TAO3 (Homo sapiens) (UniProt Q9H2K8); experiment: Binding affinity to wild-type human partial length TAOK3 (M1 to T316 residues) expressed in mammalian expression system assessed as residual binding level at 1 uM by Kinomescan method relative to control
[18] = target: Cyclin-dependent kinase 11A (Homo sapiens) (UniProt Q9UQ88); experiment: Binding affinity to wild-type human partial length CDC2L2 (D391 to K730 residues) expressed in bacterial expression system assessed as residual binding level at 1 uM by Kinomescan method relative to control
[19] = test system: Phosphatidylinositol 4,5-bisphosphate 3-kinase catalytic subunit alpha isoform (Homo sapiens), P42336 [C420R]; experiment: Binding affinity to human partial length PIK3CA C420R mutant (R108 to N1068 residues) expressed in mammalian expression system assessed as residual binding level at 1 uM by Kinomescan method relative to control
[20] = target: Myosin light chain kinase, smooth muscle (Homo sapiens) (UniProt Q15746); experiment: Binding affinity to wild-type human full length MYLK (M854 to E1845 residues) expressed in mammalian expression system assessed as residual binding level at 1 uM by Kinomescan method relative to control; summary of the method: as §2
Myosin light chain kinase, smooth muscle (Homo sapiens), sequence (Q15746 whole entry, the tested form may be a part): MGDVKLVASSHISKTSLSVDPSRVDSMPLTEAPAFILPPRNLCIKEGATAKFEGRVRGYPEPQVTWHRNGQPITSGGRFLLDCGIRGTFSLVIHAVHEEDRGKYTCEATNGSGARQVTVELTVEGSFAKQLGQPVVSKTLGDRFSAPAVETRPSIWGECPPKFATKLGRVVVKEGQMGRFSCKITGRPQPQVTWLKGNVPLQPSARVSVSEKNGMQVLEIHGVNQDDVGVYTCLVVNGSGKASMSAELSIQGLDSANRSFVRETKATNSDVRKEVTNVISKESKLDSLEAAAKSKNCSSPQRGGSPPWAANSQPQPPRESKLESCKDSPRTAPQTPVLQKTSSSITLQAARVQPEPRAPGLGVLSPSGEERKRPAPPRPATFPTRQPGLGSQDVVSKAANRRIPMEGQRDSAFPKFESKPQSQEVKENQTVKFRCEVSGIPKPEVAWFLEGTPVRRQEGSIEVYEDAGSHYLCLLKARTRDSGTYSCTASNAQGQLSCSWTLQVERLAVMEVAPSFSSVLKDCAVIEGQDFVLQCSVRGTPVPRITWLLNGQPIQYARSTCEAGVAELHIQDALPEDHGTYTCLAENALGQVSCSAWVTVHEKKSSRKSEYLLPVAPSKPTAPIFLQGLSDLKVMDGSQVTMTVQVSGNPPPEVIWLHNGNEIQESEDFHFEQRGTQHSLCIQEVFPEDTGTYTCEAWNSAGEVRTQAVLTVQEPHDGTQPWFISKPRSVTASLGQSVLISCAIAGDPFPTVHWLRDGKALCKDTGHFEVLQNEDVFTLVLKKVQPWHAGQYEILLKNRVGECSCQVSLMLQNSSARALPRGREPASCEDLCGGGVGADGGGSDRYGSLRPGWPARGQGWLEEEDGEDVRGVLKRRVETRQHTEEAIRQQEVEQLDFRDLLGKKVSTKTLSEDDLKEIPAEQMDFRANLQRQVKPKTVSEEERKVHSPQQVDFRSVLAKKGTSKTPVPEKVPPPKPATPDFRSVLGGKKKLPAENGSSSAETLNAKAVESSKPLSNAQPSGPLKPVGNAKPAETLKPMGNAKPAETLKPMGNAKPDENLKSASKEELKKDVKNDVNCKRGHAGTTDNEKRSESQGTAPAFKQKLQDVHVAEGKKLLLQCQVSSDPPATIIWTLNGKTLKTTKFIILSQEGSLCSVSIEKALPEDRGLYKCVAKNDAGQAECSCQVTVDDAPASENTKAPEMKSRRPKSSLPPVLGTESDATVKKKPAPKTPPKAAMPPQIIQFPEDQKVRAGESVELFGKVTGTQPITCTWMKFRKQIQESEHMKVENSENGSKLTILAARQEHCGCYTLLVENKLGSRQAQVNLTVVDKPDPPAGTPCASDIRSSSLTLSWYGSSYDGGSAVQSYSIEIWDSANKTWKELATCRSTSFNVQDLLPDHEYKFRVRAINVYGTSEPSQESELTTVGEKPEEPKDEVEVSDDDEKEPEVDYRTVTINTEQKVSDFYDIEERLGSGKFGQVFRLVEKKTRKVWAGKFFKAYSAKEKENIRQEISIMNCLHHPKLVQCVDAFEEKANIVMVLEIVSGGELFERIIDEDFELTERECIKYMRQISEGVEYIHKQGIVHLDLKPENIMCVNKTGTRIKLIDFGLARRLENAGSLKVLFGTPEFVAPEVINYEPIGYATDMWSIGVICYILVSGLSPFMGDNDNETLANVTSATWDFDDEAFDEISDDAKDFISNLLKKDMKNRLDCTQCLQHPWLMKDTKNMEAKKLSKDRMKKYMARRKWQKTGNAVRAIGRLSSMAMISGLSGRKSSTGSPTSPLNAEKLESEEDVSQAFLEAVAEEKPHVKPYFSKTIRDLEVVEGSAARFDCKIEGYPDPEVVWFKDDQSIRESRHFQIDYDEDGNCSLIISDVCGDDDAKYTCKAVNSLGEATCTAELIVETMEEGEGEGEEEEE

[21] = target: Mitogen-activated protein kinase 10 (Homo sapiens) (UniProt P53779); experiment: Binding affinity to wild-type human partial length JNK3 (V28 to Q422 residues) expressed in mammalian expression system assessed as residual binding level at 1 uM by Kinomescan method relative to control
Mitogen-activated protein kinase 10 (Homo sapiens), sequence (P53779 whole entry, the tested form may be a part): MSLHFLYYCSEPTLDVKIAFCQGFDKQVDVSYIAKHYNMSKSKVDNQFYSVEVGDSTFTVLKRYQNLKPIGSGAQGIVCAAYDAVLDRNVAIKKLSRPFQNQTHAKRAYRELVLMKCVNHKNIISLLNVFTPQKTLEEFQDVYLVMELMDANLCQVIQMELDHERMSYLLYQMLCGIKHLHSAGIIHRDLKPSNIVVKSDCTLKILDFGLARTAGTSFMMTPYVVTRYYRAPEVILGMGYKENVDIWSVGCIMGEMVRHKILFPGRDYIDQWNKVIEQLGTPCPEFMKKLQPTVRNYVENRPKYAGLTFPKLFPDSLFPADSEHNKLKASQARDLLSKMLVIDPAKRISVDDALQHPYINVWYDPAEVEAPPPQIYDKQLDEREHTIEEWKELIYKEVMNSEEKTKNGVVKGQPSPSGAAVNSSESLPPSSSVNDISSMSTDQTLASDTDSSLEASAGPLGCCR

[22] = target: Dual specificity protein kinase CLK3 (Homo sapiens) (UniProt P49761); experiment: Binding affinity to wild-type human full length CLK3 (M1 to R490 residues) expressed in bacterial expression system assessed as residual binding level at 1 uM by Kinomescan method relative to control
[23] = target: Insulin-like growth factor 1 receptor (Homo sapiens) (UniProt P08069); experiment: Binding affinity to wild-type human partial length IGF1R (L972 to D1294 residues) expressed in bacterial expression system assessed as residual binding level at 1 uM by Kinomescan method relative to control

Structure (SMILES): C=CC(=O)Nc1cc(Nc2ncc(Cl)c(Nc3ccccc3S(=O)(=O)C(C)C)n2)c(OC)cc1N(C)CCN(C)C
- Activity [1]: 0.9%
- Activity [2]: 16%
- Activity [3]: 72%
- Activity [4]: 75%
- Activity [5]: 6.9%
- Activity [6]: 71%
- Activity [7]: 15%
- Activity [8]: 90%
- Activity [9]: 14%
- Activity [10]: 2.1%
- Activity [11]: 6.8%
- Activity [12]: 0%
- Activity [13]: 77%
- Activity [14]: 21%
- Activity [15]: 50%
- Activity [16]: 100%
- Activity [17]: 0.15%
- Activity [18]: 78%
- Activity [19]: 87%
- Activity [20]: 1.3%
- Activity [21]: 82%
- Activity [22]: 23%
- Activity [23]: 0.55%
